# Results from the RNAGym collection of RNA variant scans (doi:10.1126/science.aae0568).
# Fewer inactive variants are shown than the library holds.
# B1: tRNA (parent)
# chain: GUUCCGUUGGCGUAAUGGUAACGCGUCUCCCUCCUAAGGAGAAGACUGCGGGUUCGAGUCCCGUACGGAACG
# Variants of: B1
# Experiment: yeast fitness relative to wild type (ratio to wild type); higher = fitter; tRNA-Arg(CCU), competitive growth, 37 C, YPD
# In short: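 Start and end populations of a pooled competition were compared by 100-nucleotide paired-end sequencing of gene amplicons. The Saccharomyces cerevisiae strains carried tRNA-Arg(CCU) gene variants at the native genomic locus, synthesised with a 3% per-site mutation rate at 69 sites, and competed in YPD at 37°C for 24 hours in six parallel replicates. Darwinian fitness relative to wild type was based on the change in genotype frequencies. Genotypes required ≥ 100 starting reads, and estimates < 0.5 were set to 0.5.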
row,Variant,yeast fitness
1,A42C A69C A70U,0.721
2,U3A A20U C31G,0.535
3,C5A C60U A65C,≤ 0.5
4,U59C C61U,0.839
5,G56U A65U G68C,≤ 0.5
6,U32A A37C C60A,≤ 0.5
7,U3A C4U,0.874
8,C29G U35A U64C,≤ 0.5
9,U13G C31U U35A,0.51
10,U7G A20G U32G A43C A45U,≤ 0.5
11,C31U U59C,1.02
12,U26G C29A A42C,0.586
13,C27U A65U,0.99
14,G18C A20U U53C A69U,≤ 0.5
15,G9A G18A C60G,≤ 0.5
16,C29G U32A C62A,0.608
17,C4G C5U G39A G44C,≤ 0.5
18,U7A U53A,≤ 0.5
19,U7A A20C U26A,≤ 0.5
20,G25A C46G A65U,0.788
21,G68C A70U,0.899

row,Variant,yeast fitness
1,U3A C24A G63A U64A,≤ 0.5
2,U16A G44C,0.751
3,A21U G52A A65U,≤ 0.5
4,C5G C11U A21G C60A,≤ 0.5
5,G6A A15C C22U C33G C62A G63C,0.753
6,C11A A20G G39A G51A U53A C66U,≤ 0.5
7,A14C G17C C31U A37C,0.577
8,A43C G50A G67A,≤ 0.5
9,U47G A65C,0.672
10,U7C C34U,0.699
11,A45U U47A C60G,≤ 0.5
12,U3C U53A,0.664
13,U7C A14G C29U C31U C33U,0.592
14,A20G C33U G52A G63A,0.707
15,A40G A42G A43G U59C,≤ 0.5
16,A14C U19A U59C A69G,0.652
17,C29U G67A,0.771
18,U2A C5G C24U C30G G68A,≤ 0.5
19,C4U U64A,0.852
20,C11U A15G A69C,0.75
21,C11G C27G,≤ 0.5

row,Variant,yeast fitness
1,G17C U26G G39C A40U,≤ 0.5
2,G17C G48C,0.709
3,C5G C29U A43C,0.537
4,U7C G10A C30G A37C,0.554
5,C55G C62A,0.619
6,G6A C31G G50A,0.61
7,A15C U16C A43U A70G,0.532
8,U16A C31A G67U,≤ 0.5
9,C11G C55G G63C G67C,0.557
10,G12A G17C,0.661
11,A43U G67C,0.778
12,C5A C31U A69U,0.786
13,G12A U47A G63A A69U,0.554
14,C29U A45C U53C C55U G56C C61A C66U,≤ 0.5
15,G9A C33U A36U U59A,≤ 0.5
16,C24A G41A G44A U53A C66U,≤ 0.5
17,G18A U53A U54G,≤ 0.5
18,C22U A43G,0.835
19,U2G A15U C62A,0.613
20,C34U G44C U47G A65G,≤ 0.5
21,U3A U13C A69U,0.72

row,Variant,yeast fitness
1,C5U C11U C60U A69U,0.538
2,A15U G56A,0.727
3,A21U C27A G50C G52C,≤ 0.5
4,C27U C66A G68C,0.543
5,U2C U28G A43U G56C A57U G67A,≤ 0.5
6,G17C G18C C31G A42G,≤ 0.5
7,A14G G63A,0.756
8,G23A G58C,0.885
9,G23C C24U A37C U53C,≤ 0.5
10,C24G A36C A42U A43G,≤ 0.5
11,C22U G38C G48A,≤ 0.5
12,G6A U13A U26C C30G A65C,≤ 0.5
13,U35A A57C C62U,≤ 0.5
14,U3G C5G G10A C30A C31G C49A C60U G67A,0.572
15,U19G A21G,1.05
16,C33U A43U,0.898
17,G6A G39C U54C,≤ 0.5
18,U3C U26A C31U,1.02
19,C4A C30G C49U,0.566
20,G63A C66G,0.678
